ChEMBL document CHEMBL1806369, “Carbonic anhydrase I and II activation with mono- and dihalogenated histamine derivatives” (Bioorg Med Chem Lett, 2011)

How the values were obtained:
[1] = biological target: Carbonic anhydrase 1 (Homo sapiens) (UniProt P00915); assay: Activation of human cytosolic carbonic anhydrase 1 preincubated for 15 mins by stopped-flow CO2 hydration assay
Method in brief: (§1)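 Initial velocity taken from at least six traces of the first 5–10% of reaction per activator, with uncatalyzed rates measured identically and subtracted. Activator stocks 10 mM in distilled-deionized water, diluted with water down to 0.1 nM. Enzyme and activator preincubated 15 min at room temperature before assay.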

[2] = biological target: Carbonic anhydrase 2 (Homo sapiens) (UniProt P00918); assay: Activation of human cytosolic carbonic anhydrase 2 preincubated for 15 mins by stopped-flow CO2 hydration assay; method in brief: as §1

Carbonic anhydrase 1 (Homo sapiens), sequence (P00915 2-261 limits assumed): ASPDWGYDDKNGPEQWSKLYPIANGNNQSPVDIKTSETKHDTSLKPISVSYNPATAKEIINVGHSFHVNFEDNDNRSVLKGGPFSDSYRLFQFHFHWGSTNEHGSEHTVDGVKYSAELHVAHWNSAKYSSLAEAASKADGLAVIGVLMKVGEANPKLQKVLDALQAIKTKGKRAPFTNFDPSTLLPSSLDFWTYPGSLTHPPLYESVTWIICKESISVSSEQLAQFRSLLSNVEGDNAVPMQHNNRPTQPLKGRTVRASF

Structure (SMILES) | KA [1] [µM] | KA [2] [µM]
NCCc1nc[nH]c1Br | 0.012 | 0.008
NCCc1nc[nH]c1I | 0.0007 | 0.001
NCCc1nc[nH]c1Cl | 0.018 | 0.032
NCCc1nc(Cl)[nH]c1Cl | 0.021 | 0.115
CC(C)(C)OC(=O)NCCc1nc(Cl)[nH]c1Cl | 5.4 | 50.2
CC(C)(C)OC(=O)NCCc1nc[nH]c1I | 12.1 | 36.7
NCCc1nc(Br)[nH]c1Br | 0.015 | 0.096
NCCc1nc(I)[nH]c1I | 0.0009 | 0.065
CC(C)(C)OC(=O)NCCc1nc(Br)[nH]c1Br | 7.1 | 44.5
CC(C)(C)OC(=O)NCCc1nc[nH]c1Cl | 16.5 | 24.8
CC(C)(C)OC(=O)NCCc1nc[nH]c1Br | 13.3 | 28.5
CC(C)(C)OC(=O)NCCc1nc(I)[nH]c1I | 29.3 | 13.6
